Data published in ChEMBL document CHEMBL5149984, “Discovery of HN37 as a Potent and Chemically Stable Antiepileptic Drug Candidate” (J Med Chem, 2021).

Target: T1, Potassium voltage-gated channel subfamily KQT member 4 (Homo sapiens) (UniProt P56696)
T1 sequence (whole entry): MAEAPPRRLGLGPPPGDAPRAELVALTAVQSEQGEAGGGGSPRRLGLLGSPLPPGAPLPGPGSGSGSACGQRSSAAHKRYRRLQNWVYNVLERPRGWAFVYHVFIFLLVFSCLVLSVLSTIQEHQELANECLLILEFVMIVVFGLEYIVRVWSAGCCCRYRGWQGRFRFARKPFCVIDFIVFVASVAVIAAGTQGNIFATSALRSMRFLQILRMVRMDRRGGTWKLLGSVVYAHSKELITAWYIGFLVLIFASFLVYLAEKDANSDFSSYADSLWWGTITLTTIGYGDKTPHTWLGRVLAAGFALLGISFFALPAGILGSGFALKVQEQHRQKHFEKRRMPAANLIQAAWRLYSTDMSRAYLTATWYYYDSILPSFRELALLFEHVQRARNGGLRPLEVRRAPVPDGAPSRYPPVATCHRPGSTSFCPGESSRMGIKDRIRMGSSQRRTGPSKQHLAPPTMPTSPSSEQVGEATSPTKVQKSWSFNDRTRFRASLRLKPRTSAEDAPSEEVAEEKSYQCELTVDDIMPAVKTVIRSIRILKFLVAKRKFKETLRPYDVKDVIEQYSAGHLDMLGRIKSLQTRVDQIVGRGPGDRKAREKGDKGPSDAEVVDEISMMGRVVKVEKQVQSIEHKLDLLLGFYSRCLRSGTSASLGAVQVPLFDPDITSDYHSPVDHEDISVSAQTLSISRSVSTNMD
Assay: Agonist activity at human KCNQ4 channel expressed in CHO cells assessed as shift of half voltage of maximal activation at 0.1 uM by patch clamp method
Type: cell-based
Conditions: filed as agonist
How it was run: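 Whole-cell patch clamp at room temperature on CHO cells (DMEM/F12, 10% FBS) transiently co-transfected with EGFP and hKCNQ1, rKCNQ2, rKCNQ3 A278T, hKCNQ4 or hKCNQ5; KCNQ2/3 at 1:1 cDNA ratio. Pipette solution 145 mM KCl, 5 mM MgATP, pH 7.3; bath 140 mM NaCl, 5 mM KCl, pH 7.4, under perfusion. V1/2 from Boltzmann fits; I/I0 is current amplitude with versus without compound; n = 4−6.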

In the case of C#CCN(Cc1ccc(F)cc1)c1cc(C)c(NC(=O)OC)c(C)c1, the Activity is reported as -56.6 mV.
